Consider five compounds from ChEMBL document CHEMBL1144135, “Synthesis of 11,12-epoxydrim-8,12-en-11-ol, 11,12-diacetoxydrimane, and warburganal from (-)-sclareol” (J Nat Prod, 1999).

Holding throughout (format): functional, cell-based
For one assay, the system named is HT-29. Briefly: Antitumor activity against human HT-29 cells. Put shortly:
(§1)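 Cells from four lines (P-388, A-549, HT-29, MEL-28) were tested in parallel with reference standards. Activity was read out as IC50 in […], using a previously published antitumor assay protocol.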

The next assay concerns A549. Briefly: Antitumor activity against human A549 cells. An outline of the steps: as §1
A short description of assay [1]: Antitumor activity against human SK MEL28 cells. The conditions noted are these: SK-MEL-28. Put shortly:
as §1

The subject of the next assay is P388. The assay is described as follows: Antitumor activity against mouse P388 cells. An outline of the steps: as §1

In brackets after ≈: the same amount, converted by molar mass.

Regarding `CC1(C)CCC[C@]2(C)[C@@H]3C(=CO[C@@H]3O)CC[C@@H]12`, the IC50 in the assay on HT-29 was 1 µg/mL (≈ 4.23 µM); in the assay with A549, 0.5 µg/mL (≈ 2.12 µM); in assay [1], 1 µg/mL (≈ 4.23 µM); with P388, 0.5 µg/mL (≈ 2.12 µM).
Take `COc1cccc2c1C(=O)c1c(O)c3c(c(O)c1C2=O)C[C@@](O)(C(=O)CO)C[C@@H]3O[C@H]1C[C@H](N)[C@H](O)[C@H](C)O1.Cl` [DOXORUBICIN HYDROCHLORIDE]: the 50% inhibitory concentration (IC50) in the assay with HT-29 is 0.5 µg/mL; in the assay on A549, 0.025 µg/mL; in assay [1], 0.5 µg/mL; in the assay with P388 it was 0.1 µg/mL.
For the compound `O=c1[nH]cc(F)c(=O)[nH]1` [FLUOROURACIL], the IC50 is 0.1 µg/mL (≈ 0.769 µM) with HT-29, 0.1 µg/mL (≈ 0.769 µM) in the assay on A549, 0.1 µg/mL (≈ 0.769 µM) in assay [1] and 0.02 µg/mL (≈ 0.154 µM) in the assay on P388.
Take `CN(Cc1cnc2nc(N)nc(N)c2n1)c1ccc(C(=O)N[C@@H](CCC(=O)O)C(=O)O)cc1` [METHOTREXATE]: the half-inhibitory concentration (IC50) in the assay on HT-29 was 0.01 µg/mL (≈ 0.022 µM); in the assay on A549, 0.005 µg/mL (≈ 0.011 µM); in assay [1] it was 0.01 µg/mL (≈ 0.022 µM); in the assay on P388, 0.002 µg/mL (≈ 0.0044 µM).
Regarding `CC1(C)CCC[C@]2(C)[C@@H](C=O)C(C=O)=CC[C@@H]12` [POLYGODIAL], the half-maximal inhibitory concentration (IC50) in the assay with HT-29 is 2.5 µg/mL (≈ 10.7 µM); with A549 it was 2.5 µg/mL (≈ 10.7 µM); in assay [1], 2.5 µg/mL (≈ 10.7 µM); in the assay with P388, 1.2 µg/mL (≈ 5.12 µM).

What is called IC50 is the point on the concentration scale where inhibition reaches its midpoint. A lower IC50 goes with greater potency.
